Our source for the IC50 and inhibition values is ChEMBL document CHEMBL1795299, “Pyrrolo[2,3-c]azepine derivatives: a new class of potent protein tyrosine phosphatase 1B inhibitors” (Bioorg Med Chem Lett, 2011).

Broadly, the IC50 is the concentration at which inhibition is half-maximal.

Calls of active or inactive are those of the source. The rule behind the calls is not given here.

The target in one test is T1, Tyrosine-protein phosphatase non-receptor type 1 (Homo sapiens, UniProt P18031).
T1 sequence (P18031 whole entry): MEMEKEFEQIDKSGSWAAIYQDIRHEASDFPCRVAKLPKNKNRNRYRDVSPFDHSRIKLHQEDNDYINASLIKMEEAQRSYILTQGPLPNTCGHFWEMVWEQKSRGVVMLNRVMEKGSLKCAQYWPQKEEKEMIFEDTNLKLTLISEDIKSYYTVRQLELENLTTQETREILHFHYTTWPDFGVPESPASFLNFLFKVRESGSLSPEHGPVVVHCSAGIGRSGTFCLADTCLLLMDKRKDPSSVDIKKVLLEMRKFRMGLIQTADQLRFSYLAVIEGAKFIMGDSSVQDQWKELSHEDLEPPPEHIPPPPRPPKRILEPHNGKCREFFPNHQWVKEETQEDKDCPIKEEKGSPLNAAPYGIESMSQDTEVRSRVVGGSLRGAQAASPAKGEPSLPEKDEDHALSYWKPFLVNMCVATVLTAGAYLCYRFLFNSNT
In words: Inhibition of human recombinant PTP1B assessed as inhibition of para-nitrophenyl phosphate to para-nitrophenol conversion by spectrophotometry. In a few lines:
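Recombinant human GST-PTP1B, from E. coli BL21 pellets purified on a GST bead column, converts pNPP to p-nitrophenol, measured at 405 nm. Compounds were dissolved in 100% DMSO and tested over a dose series. IC50 came from a sigmoidal dose-response curve with variable slope. BPV(phen) served as the reference.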
Take `COc1ccc(-c2ccc(Cn3ccc4c3C(=O)NCC/C4=N\Nc3ccccn3)cc2)cc1`: the concentration for half-maximal inhibition (IC50) came out at 14.9 µM.
The same measure, in the same setting: the value for `CCCCOc1ccc(-c2ccc(Cn3ccc4c3C(=O)NCCC4=O)cc2)cc1` was 16.4 µM; that for `COc1ccc(-c2ccc(Cn3c4c(c5ccccc53)C(=O)CCNC4=O)cc2)cc1` was 13.9 µM.

Another test deals with T2, Tyrosine-protein phosphatase non-receptor type 1 (Homo sapiens) (UniProt P18031).
T2 sequence (whole entry): T1 sequence (P18031 whole entry)
In words: Inhibition of human recombinant PTP1B assessed as inhibition of para-nitrophenyl phosphate to para-nitrophenol conversion at 100 uM by spectrophotometry. In a few lines:
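GST-tagged human PTP1B, expressed in E. coli BL21 and purified on GST beads, hydrolyses pNPP to p-nitrophenol, read as absorbance at 405 nm. Compounds were dissolved in 100% DMSO, and the inhibitory rate was recorded. BPV(phen) served as the reference.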
With `COc1ccc(-c2ccc(Cn3ccc4c3C(=O)NCC/C4=N\Nc3ccccn3)cc2)cc1`, the inhibition entry is “Active”.
In the case of `O=C1CCNC(=O)c2c1ccn2-c1ccc(C(F)(F)F)cc1`, the inhibition result is “inactive”.
As for `CCCOc1ccc(-c2ccc(Cn3ccc4c3C(=O)NCCC4=O)cc2)cc1`, the inhibition result was “Active”.
On the same count and under the same terms, the value for `CCc1ccc(-n2ccc3c2C(=O)NCCC3=O)cc1` was “inactive”; that for `Nc1cccc(-c2ccc(Cn3ccc4c3C(=O)NCCC4=O)cc2)c1` was “inactive”.
As for `O=C1CCNC(=O)c2c1ccn2Cc1ccc(-c2ccccc2)cc1`, the inhibition result was “inactive”.
Turning to `O=C1c2c(ccn2Cc2ccccc2)/C(=N/O)CCN1Cc1ccccc1`, the inhibition result is “inactive”.
Still for that read-out and setting: under `O=C1NCCC(O)c2ccn(Cc3ccccc3)c21` (centres undefined) stands “inactive”; under `O=C1CCNC(=O)c2c1ccn2-c1ccc(-c2ccccc2)cc1`, “inactive”; under `O=C1CCNC(=O)c2c1ccn2-c1ccccc1`, “inactive”.
On to `COc1ccc(-c2ccc(Cn3ccc4c3C(=O)NCCC4=O)cc2)cc1`, for which the inhibition entry was “Active”.
With `CC(=O)c1ccc(-n2ccc3c2C(=O)NCCC3=O)cc1`, the inhibition entry is “inactive”.
With `O=C1NCC=Cc2ccn(Cc3ccccc3)c21`, the inhibition entry is “inactive”.
Still for that read-out and setting: the value for `O=C1CCNC(=O)c2c1ccn2Cc1ccccc1` was “inactive”; that for `NC(=O)c1ccccc1-c1ccc(Cn2ccc3c2C(=O)NCCC3=O)cc1` was “inactive”; that for `O=C1CCNC(=O)c2c1ccn2Cc1ccc(-c2ccc(O)cc2)cc1` was “Active”.
As for `COc1ccc(-n2ccc3c2C(=O)NCCC3=O)cc1`, the inhibition result is “inactive”.
For `O=C1CCNC(=O)c2c1ccn2Cc1ccc(-c2cccc(O)c2)cc1`, the inhibition result is “inactive”.
On to `O=C1CCN(Cc2ccccc2)C(=O)c2c1ccn2Cc1ccccc1`, for which the inhibition result was “inactive”.
Same read-out and setting: under `O=C1NCCC(O)c2ccn(Cc3ccc(-c4ccccc4)cc3)c21` (centres undefined) stands “inactive”; under `CCCCOc1ccc(-c2ccc(Cn3ccc4c3C(=O)NCCC4=O)cc2)cc1`, “Active”.
For `O=C1CCNC(=O)c2[nH]ccc21`, the inhibition entry is “Active”.
As to `N#Cc1ccccc1-c1ccc(Cn2ccc3c2C(=O)NCCC3=O)cc1`, the inhibition result was “inactive”.
Still for that read-out and setting: under `COc1ccc(-c2ccc(Cn3c4c(c5ccccc53)C(=O)CCNC4=O)cc2)cc1` stands “Active”; under `COc1ccc(-c2ccc(Cn3ccc4c3C(=O)N(C)CCC4=O)cc2)cc1`, “Active”.
As for `Cc1ccc(-c2ccc(Cn3ccc4c3C(=O)NCCC4=O)cc2)cc1`, the inhibition entry is “Active”.
